Only some compounds are listed: those with a hit (about 3.5% of all), similar ones and a draw of the others.
NF-kB expr up – activators of NF-kB expression in neurons, primary screen, cell-based, HTS | human neuronal cells, NF-kB reporter expression; active compounds read high | fold change at 12.5 µM | hit rate 1.6% among 190,000; in the data active = fold change above about 3.3
Pf gametocyte – late stage P. falciparum gametocyte viability inhibitors, primary screen, ATP luminescence, HTS; P. falciparum stage V gametocytes, 24 h; inhibition, % at 10.9 µM; hit rate 0.065% among 150,000;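 active = inhibition above the mean plus 3 SD of compounds within the control limits, set per campaign, cut at about 38% in these data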
FLuc stim CS – FLuc activators, initial screening, artefact control for FLuc-dependent activation tests, biochemical, ATPlite luminescence | Luciferin 4-monooxygenase (Photinus pyralis), P08659 | AID 1027, 2008 | ATPlite luciferase biochemical, 10 min; 0 = ATP-free wells, 1 = DMSO control | 200,000 tested, under 10 active | activation factor at 10 µM;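 active = luciferase activation factor, scaled between plate controls, of at least 2 with compound at 10 µM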
Target sequence (P08659 whole entry, looked up): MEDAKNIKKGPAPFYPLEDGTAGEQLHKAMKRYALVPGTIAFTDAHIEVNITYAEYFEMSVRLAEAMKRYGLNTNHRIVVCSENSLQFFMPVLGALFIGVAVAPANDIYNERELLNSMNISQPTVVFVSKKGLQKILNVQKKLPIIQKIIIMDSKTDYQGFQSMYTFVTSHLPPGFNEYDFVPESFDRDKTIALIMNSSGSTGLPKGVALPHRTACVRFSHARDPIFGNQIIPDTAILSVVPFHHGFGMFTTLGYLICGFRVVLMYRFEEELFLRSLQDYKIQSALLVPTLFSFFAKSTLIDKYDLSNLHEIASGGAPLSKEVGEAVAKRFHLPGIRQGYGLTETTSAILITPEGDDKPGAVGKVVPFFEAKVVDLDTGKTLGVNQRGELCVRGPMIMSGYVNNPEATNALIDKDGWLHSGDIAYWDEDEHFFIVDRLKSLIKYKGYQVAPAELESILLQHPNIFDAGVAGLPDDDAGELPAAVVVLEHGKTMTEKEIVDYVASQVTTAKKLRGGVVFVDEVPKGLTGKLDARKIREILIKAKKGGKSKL
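Assay system – cell-free luciferase reagent · Medium – PBS-based ATP solution · Dosing – test compounds dosed from 2 mM stocks in 100% DMSO · Timing – 10 min, room temperature · Technique – light output (luminescence) · Measure – luminescence gain marking luciferase activators · Controls – No-ATP low control, compound-free enzyme-plus-ATP high control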
FLuc inhib CS – firefly luciferase enzyme inhibitors, primary screen, artefact control for luciferase-based inhibitor screens, biochemical, luminescence, ATPLite | Luciferin 4-monooxygenase (Photinus pyralis), P08659 | hit rate 1.5% among 200,000 | inhibition, % at 10 µM | 10 min;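 active = inhibition above about 50% when tested at 10 µM, limit read from the data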
APP 5'UTR act – activators of APP 5'UTR luciferase reporter, primary screen, SH-SY5Y cells | SH-SY5Y APP 5'UTR luciferase reporter, luminescence; zero percent = DMSO vehicle wells | activation, % at 2 µM | hit rate 1% among 190,000 | AID 1276, 2008;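 active = activation above a set limit, based on mean plus 3 SD of controls, cut at about 140% in these data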
STAT1 act – STAT1 signaling activators, primary screen, cell-based, HTS, luciferase reporter | NIH 3T3 STAT1-luciferase reporter, IFN-gamma, luminescence; 100% = IFN-gamma alone, no compound | activation (% of control), % at 5.5 µM | hit rate 2.6% among 200,000 | AID 932, 2007;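 active = activation above the screen-wide mean activation plus 3 SD, cut at about 130% in these data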
Large screens that a line does not name were inactive.

N/C(=N\OC(=O)COc1ccc(Br)cc1Cl)c1cccnc1	none
C/C(=N\OC(=O)c1ccc(F)cc1)c1sc(-c2ccccc2)nc1C	none
Nc1nnc(-c2cc3ccccc3oc2=O)s1	STAT1 act 131
O=C(Oc1ccc2c(c1)OCC2=O)c1ccccc1	none (no result: Pf gametocyte)
N#C/C(=C/c1cccs1)c1nc2ccccc2[nH]1	STAT1 act 145
O=C(Nc1ncc(Cc2cccc(Cl)c2)s1)C1CCCO1 (configuration not stated)	none
O=C(CCNC(=O)c1ccc(Br)o1)NCc1ccccn1	none (no result: Pf gametocyte)
Cc1ccc2c(c1)N(CC(=O)N1CCN(c3nc4ccccc4s3)CC1)C(=O)C(C)O2 (configuration not stated)	none
Cc1ccc2nc(Cl)c3cc(C(=O)NCCCN4CCCC4)sc3c2c1	none
CCN(CC)c1ccc(/C=N/NC(=O)c2ccco2)c(O)c1	none (no result: NF-kB expr up, FLuc stim CS, FLuc inhib CS, APP 5'UTR act, STAT1 act)
Cc1ccsc1C(=O)NNC(=O)C1CC=CCC1C(=O)O (configuration not stated)	STAT1 act 144
O=C(NCC1CCCO1)c1ccc2nc(N3CCCCC3)sc2c1 (configuration not stated)	STAT1 act 130 (no result: Pf gametocyte)
CC1CCN(C(=O)Cn2nnc(-c3cccs3)n2)CC1	STAT1 act 129
CC(=O)NC1C(OCc2ccccc2)OC2COC(C)(C)OC2C1O (configuration not stated)	none
COCCn1c(C)cc(C(=O)COC(=O)c2cc3c(s2)CCC3)c1C	STAT1 act 136
N#Cc1cc2c(nc1SCc1ccncc1)CCC2	STAT1 act 138
CCOc1ccc(N2C(=O)CN(CC(=O)OC)C2=S)cc1	none
O=C(Nc1nnc(-c2ccco2)s1)C1CCCCC1	STAT1 act 144.3 (no result: Pf gametocyte)
COc1cc(C2C(S(=O)(=O)c3ccccc3)CON2C)ccc1OCc1ccc(F)cc1 (configuration not stated)	NF-kB expr up 6.6 (no result: Pf gametocyte)
O=C(Cc1ccccc1)NCCC1=CCCCC1	none
COc1ccc2c(c1)CCC1C2=NN(/C(C)=C\C(C)=O)C1c1ccc(F)cc1 (configuration not stated)	STAT1 act 130
Oc1c(C=Nc2cccnc2)sc2ccccc12	FLuc inhib CS 70
O=c1c2ccccc2nnn1CSc1ccc2c(c1)OCCO2	NF-kB expr up 4.2, STAT1 act 146
CCCCN(C)Cc1c(C(=O)N2CCc3ccccc3C2)nc2ccc(Cl)cn12	none
CC(C)=CC(=O)Nc1ccccc1C(N)=O	none (no result: Pf gametocyte)
N#CCC(=O)Nc1ccc(C(=O)OCC(=O)Nc2ccccc2Sc2ccccc2)cc1	Pf gametocyte 40
C=CCCCCCCCC(=O)OC	none (no result: Pf gametocyte)
COc1ccc(C(=O)Nn2c(SCC(=O)NCC3CCCO3)nc3ccccc3c2=O)cc1 (configuration not stated)	FLuc inhib CS 82
O=c1[nH]c2ccccc2c2nc3ccccn3c12	FLuc inhib CS 54 (no result: Pf gametocyte)
C=CCN(CC=C)C(=O)c1ccccc1NC(=O)c1ccccc1C	none
CCOC(=O)c1c(NC(=O)C2COc3ccccc3O2)sc2c1CC(C)(C)NC2(C)C (configuration not stated)	none (no result: Pf gametocyte)
Cn1ccnc1C1CCCCN1C(=O)c1cc(COc2ccc(F)cc2F)on1 (configuration not stated)	none (no result: NF-kB expr up, FLuc stim CS, FLuc inhib CS, APP 5'UTR act, STAT1 act)
c1coc(CNc2c3c(nc4ncnn24)CCCC3)c1	none (no result: Pf gametocyte)
Cc1ccc(NC(=S)/C(=C(\[O-])c2ccc(F)cc2)[n+]2ccccc2)cc1	Pf gametocyte 38.9
O=C(Nc1cccc2ccccc12)c1ccc(OC(=S)N2CCOCC2)cc1	none (no result: Pf gametocyte)
COC(=O)C1C(=O)c2c([nH]c(C(=O)OCC3CCCO3)c2C)CC1C (configuration not stated)	FLuc inhib CS 54 (no result: Pf gametocyte)
O=C(Nc1ccc2c(c1)OCCO2)c1ccc(Br)cc1	none (no result: NF-kB expr up, FLuc stim CS, FLuc inhib CS, APP 5'UTR act, STAT1 act)
O=C1c2ccccc2C2=Nc3ccccc3SC(c3cccc(F)c3)C12 (configuration not stated)	none
CC1=CC(=C2C(=O)c3ccccc3C2=O)C=C(C)N1C	STAT1 act 135.4
COc1cccc(-c2nc3ccc([N+](=O)[O-])cc3o2)c1	NF-kB expr up 3.4, APP 5'UTR act 144, STAT1 act 136
COc1ccc(C(C)(C)C)cc1NC(=O)COC(=O)c1ncc(Cl)c(Cl)c1Cl	none
C=CCN(C(=O)CNC(=O)c1ccco1)C(C(=O)NC1CCCCC1)c1ccc(OC)cc1OC (configuration not stated)	none (no result: Pf gametocyte)
C/C(=N\OC(=O)c1cccc(C)c1)c1sc(-c2ccccc2)nc1C	NF-kB expr up 3.6
CN(CCO)c1c2c(nc3cc(-c4cccc(F)c4)nn13)CCCC2	APP 5'UTR act 153, STAT1 act 142 (no result: Pf gametocyte)
O=C(Nc1ccc(N2CCOCC2)c(Cl)c1)c1cccnc1Cl	none (no result: Pf gametocyte)
Oc1sc(C=Nc2ccc(F)cc2)c2ccccc12	STAT1 act 138
O=C(Nc1nc(=O)c2ccccc2s1)c1ccccc1	NF-kB expr up 3.6, FLuc inhib CS 60, STAT1 act 138 (no result: Pf gametocyte)
CC(C)c1ccc(NC(=S)NC2CCCCCC2)cc1	STAT1 act 140
Cc1sc2ncnc(NCCN3CCOCC3)c2c1C	none
COc1ccccc1/C=C/C(=O)N1CCC(c2ccccc2)C1 (configuration not stated)	STAT1 act 134
S=c1[nH]nc(-c2ccccn2)n1/N=C/c1ccc(-c2ccccc2Cl)o1	none (no result: Pf gametocyte)
CC1(C(=O)O)CCC(C(=O)NNC(=O)c2ccccc2Cl)C1(C)C (configuration not stated)	none (no result: NF-kB expr up, FLuc stim CS, FLuc inhib CS, APP 5'UTR act, STAT1 act)
Cc1ccc(C(=O)Nc2cnc3ccccc3c2)cc1	FLuc inhib CS 89 (no result: Pf gametocyte)
O=C(Nc1ccc(Cl)cc1F)c1ccccc1Br	NF-kB expr up 5.7, STAT1 act 148
Cc1ccc(C(=O)Nc2nc3ccccc3c(=O)s2)cc1	FLuc inhib CS 80 (no result: Pf gametocyte)
COc1ccc(-c2cc(OC)c3ccccc3n2)cc1	none
CCNc1nc(N)c(C(=O)c2ccc(Cl)s2)s1	NF-kB expr up 3.7, STAT1 act 144 (no result: Pf gametocyte)
CSc1ccc(/C=N/Nc2cccc(C(=O)O)c2)cc1	NF-kB expr up 18, FLuc inhib CS 57 (no result: Pf gametocyte)
CCCc1nnc(NC(=O)CCCN2C(=O)c3ccccc3C2=O)s1	none (no result: Pf gametocyte)
COCCCN1CN(Cc2ccccc2)CNC1=S	none
c1ccc2c(COn3nnc4ccccc43)cccc2c1	NF-kB expr up 3.4
O=C(/C=C/c1ccccc1)NC1CCS(=O)(=O)C1 (configuration not stated)	Pf gametocyte 63
COc1cc(S(=O)(=O)NCCCn2ccnc2)ccc1Cl	none (no result: NF-kB expr up, FLuc stim CS, FLuc inhib CS, APP 5'UTR act, STAT1 act)
Cc1cccc(NC(=S)NCCC(C)C)c1	none
O=C(Nc1nc2ccc(Br)cc2s1)c1ccco1	none (no result: NF-kB expr up, FLuc stim CS, FLuc inhib CS, APP 5'UTR act, STAT1 act)
CCOC(=O)c1[nH]c2c(c1C)C(=O)CC(c1ccco1)C2 (configuration not stated)	NF-kB expr up 6.4 (no result: Pf gametocyte)
